Test results from ChEMBL document CHEMBL1127016, “Inhibitors of the protease from human immunodeficiency virus: synthesis, enzyme inhibition, and antiviral activity of a series of compounds containing the dihydroxyethylene transition-state isostere” (J Med Chem, 1993).

Assays:
[1] = target: Human immunodeficiency virus type 1 protease (Human immunodeficiency virus 1, UniProt Q72874); test: Inhibition of HIV-1 protease in vitro.
Summary of the method: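 Recombinant HIV-1 protease refolded from E. coli inclusion bodies; substrate peptide H-Val-Ser-Gln-Asn-Tyr-Pro-Ile-Val-OH at 2.5 mM. 30 °C, 100 mM sodium acetate pH 5.5 (MOPS for pH 7), 10% glycerol, 5% ethylene glycol, 0.1% NP-40. Inhibitor added before enzyme, five to seven concentrations; stopped at 30 min with TFA, HPLC; Ki from Dixon plots.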

Vaccinia virus [2] = test: Anti viral activity against vaccinia virus in CV-1 (monkey kidney) cells.; assay type: functional, Orthopoxvirus vaccinia; design: concentration or dose not given beside the values
Vaccinia virus [3] = test: Anti viral activity against vaccinia virus in CV-1 (monkey kidney) cells at 1 uM.; assay type: functional; details: Orthopoxvirus vaccinia, CV-1, in Primates

With `CC(C)[C@@H](C(=O)N[C@H]1c2ccccc2CC1O)[C@@H](O)[C@H](O)[C@H](CC1CCCCC1)NC(=O)CCOCCOc1ccccc1` (stereo not given in full) the Ki [1] was > 200 nM.
With `CCC(C)[C@H](NC(=O)[C@H](C(C)C)[C@@H](O)[C@H](O)[C@H](CC1CCCCC1)NC(=O)c1ncccc1OCCOc1ccccc1)C(=O)NCc1nc2ccccc2[nH]1` (stereo not given in full) the Inhibition (Vaccinia virus [2]) was 0% and the Ki [1] was > 200 nM.
For `CC(C)[C@@H](C(=O)N[C@H]1c2ccccc2CC1O)[C@@H](O)[C@H](O)C(CC1CCCCC1)NC(=O)c1ncccc1OCSc1ccccc1` (stereo not given in full), the inhibition at 1 µM (Vaccinia virus [3]) was 0% and the Ki [1] was 600 nM.
For `CCC(C)[C@H](NC(=O)[C@H](C(C)C)[C@@H](O)[C@H](O)C(CC1CCCCC1)NC(=O)C(Cc1c[nH]cn1)NC(=O)COc1cccc2ccccc12)C(=O)NCc1ccccn1` (stereo not given in full), the Ki [1] was < 1 nM.
`COCCOCCOCCOc1ccccc1C(=O)NC(CC1CCCCC1)[C@@H](O)[C@H](O)[C@H](C(=O)N[C@H]1c2ccccc2CC1O)C(C)C` (stereo not given in full) was tested, and the Ki [1] was > 200 nM.
Compound `COCCOCCOc1ccccc1C(=O)N[C@@H](CC1CCCCC1)[C@@H](O)[C@H](O)[C@H](C(=O)N[C@H]1c2ccccc2CC1O)C(C)C` (stereo not given in full) has a Ki [1] of 200 nM.
`CCC(C)[C@H](NC(=O)[C@H](C(C)C)[C@@H](O)[C@H](O)[C@H](CC1CCCCC1)NC(=O)c1ncccc1OCCOCCOC)C(=O)NCc1nc2ccccc2[nH]1` (stereo not given in full) showed an Inhibition (Vaccinia virus [2]) of 0% and a Ki [1] of 100 nM.
`CCC(C)[C@H](NC(=O)[C@H](C(C)C)[C@@H](O)[C@H](O)[C@H](CC1CCCCC1)NC(=O)c1ccc(C)cc1OCCOc1ccccc1)C(=O)NCc1nc2ccccc2[nH]1` (stereo not given in full) gave an Inhibition (Vaccinia virus [2]) of 48% and a Ki [1] of 48 nM.
In the case of `CC(C)[C@@H](C(=O)N[C@H]1c2ccccc2CC1O)[C@@H](O)[C@H](O)[C@H](CC1CCCCC1)NC(=O)c1ncccc1OCCOc1ccccc1` (stereo not given in full), the Ki [1] is reported as > 200 nM.
`CCC(C)[C@H](NC(=O)[C@H](C(C)C)[C@@H](O)[C@H](O)C(CC1CCCCC1)NC(=O)c1ccccc1OCCOCCOCCOC)C(=O)NCc1nc2ccccc2[nH]1` (stereo not given in full) was tested, and the inhibition at 1 µM (Vaccinia virus [3]) was 65% and the Ki [1] was 10 nM.
In the case of `COCCOCCOc1cccnc1C(=O)N[C@@H](CC1CCCCC1)[C@@H](O)[C@H](O)[C@H](C(=O)N[C@H]1c2ccccc2CC1O)C(C)C` (stereo not given in full), the Ki [1] is reported as > 200 nM.
Compound `CC[C@H](C)[C@H](NC(=O)[C@H](C(C)C)[C@@H](O)[C@H](O)[C@H](CC1CCCCC1)NC(=O)c1ccccc1)C(=O)NCc1nc2ccccc2[nH]1` has a Ki [1] of 36 nM.
With `CCC(C)[C@H](NC(=O)[C@H](C(C)C)[C@@H](O)[C@H](O)C(CC1CCCCC1)NC(=O)c1ncccc1OCCOCCOCCOC)C(=O)NCc1nc2ccccc2[nH]1` (stereo not given in full) the inhibition at 1 µM (Vaccinia virus [3]) was 0% and the Ki [1] was 100 nM.
With `CCC(C)[C@H](NC(=O)[C@H](C(C)C)[C@@H](O)[C@H](O)[C@H](CC1CCCCC1)NC(=O)c1ccccc1OCCOc1ccccc1)C(=O)NCc1nc2ccccc2[nH]1` (stereo not given in full) the Inhibition (Vaccinia virus [2]) was 86% and the Ki [1] was 8 nM.
In the case of `CCC(C)[C@H](NC(=O)[C@H](C(C)C)[C@@H](O)[C@H](O)[C@H](CC1CCCCC1)NC(=O)CCOCCOc1ccccc1)C(=O)NCc1nc2ccccc2[nH]1` (stereo not given in full), the Inhibition (Vaccinia virus [2]) is reported as 65% and the Ki [1] is reported as 4 nM.
`CC(C)[C@@H](C(=O)N[C@H]1c2ccccc2CC1O)[C@@H](O)[C@H](O)C(CC1CCCCC1)NC(=O)c1ccccc1OCSc1ccccc1` (stereo not given in full) was tested, and the inhibition at 1 µM (Vaccinia virus [3]) was 0% and the Ki [1] was 200 nM.
In the case of `CC(C)[C@@H](C(=O)N[C@H]1c2ccccc2CC1O)[C@@H](O)[C@H](O)[C@H](CC1CCCCC1)NC(=O)c1ccccc1` (stereo not given in full), the Ki [1] is reported as 16 nM.
`CCC(C)[C@H](NC(=O)[C@H](C(C)C)[C@@H](O)[C@H](O)[C@H](CC1CCCCC1)NC(=O)c1ccccc1OCCOCCOC)C(=O)NCc1nc2ccccc2[nH]1` (stereo not given in full) gave an Inhibition (Vaccinia virus [2]) of 56% and a Ki [1] of 5 nM.
`CCC(C)[C@H](NC(=O)[C@H](C(C)C)[C@@H](O)[C@H](O)C(CC1CCCCC1)NC(=O)c1ncccc1OCSc1ccccc1)C(=O)NCc1nc2ccccc2[nH]1` (stereo not given in full) gave an inhibition at 1 µM (Vaccinia virus [3]) of 0% and a Ki [1] of 140 nM.
`CCC(C)[C@H](NC(=O)[C@H](C(C)C)[C@@H](O)[C@H](O)C(CC1CCCCC1)NC(=O)c1ccccc1OCSc1ccccc1)C(=O)NCc1nc2ccccc2[nH]1` (stereo not given in full) gave an inhibition at 1 µM (Vaccinia virus [3]) of 86% and a Ki [1] of 5 nM.
`COCCOCCOCCOc1cccnc1C(=O)NC(CC1CCCCC1)[C@@H](O)[C@H](O)[C@H](C(=O)N[C@H]1c2ccccc2CC1O)C(C)C` (stereo not given in full) was tested, and the Ki [1] was > 200 nM.
`CC(C)[C@@H](C(=O)N[C@H]1c2ccccc2CC1O)[C@@H](O)[C@H](O)[C@H](CC1CCCCC1)NC(=O)c1ccccc1OCCOc1ccccc1` (stereo not given in full) was tested, and the Ki [1] was > 200 nM.
For `CC[C@H](C)[C@H](NC(=O)[C@H](C(C)C)[C@@H](O)[C@H](O)[C@H](CC1CCCCC1)NC(=O)C1CCCCC1)C(=O)NCc1ccccn1`, the Ki [1] was 22 nM.
